In PubChem BioAssay AID623951 (Broad Institute, 2012):

Target: PvdQ acyl-homoserine lactone acylase (Pseudomonas aeruginosa LESB58)
Assay: P. aeruginosa PvdQ acylase inhibitors, dose response, biochemical, fluorescence, plate reader, dry powder samples (AID 623951)
Conditions: purified PvdQ, 4-MU laurate hydrolysis
Summary of the method: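 Assay system: Purified Pseudomonas aeruginosa PvdQ acylase enzyme | Buffer or medium: Tris pH 8.0, NaCl, TCEP, Triton X-100 | Reagent: 4-methylumbelliferone laurate substrate at 0.8 mM final | Incubation: 30 min pre-incubation, 60 min reaction, RT | Detection: Fluorescence, ex 303–367 nm, em 440–460 nm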

Row | Structure (SMILES) | AC50 [nM]
1 | N#CC(c1ccc(Cl)cc1)c1ccc(C(F)(F)F)cn1 (stereo unspecified) | 546
2 | N#CC(c1ccc(C(F)(F)F)cc1)c1ccc(C(F)(F)F)c(Cl)n1 (stereo unspecified) | 1390
3 | N#CC(c1ccc(C(F)(F)F)cc1)c1cccc(Cl)n1 (stereo unspecified) | 287
4 | N#CC(c1ccc(Cl)cc1Cl)c1ncccc1Cl (stereo unspecified) | 279
5 | N#Cc1cccc(C(C#N)c2ccccc2OC(F)(F)F)n1 (stereo unspecified) | 1340
6 | N#CC(c1ccc(F)cc1)c1ccc(C(F)(F)F)c(Cl)n1 (stereo unspecified) | 398
7 | N#CC(c1cccc(Cl)n1)c1ccc(Cl)cc1Cl (stereo unspecified) | 203
8 | N#CC(c1cccc(Cl)n1)c1ccccc1OC(F)(F)F (stereo unspecified) | 936
9 | CCCCC(C#N)c1ccc(Cl)cc1F (stereo unspecified) | 457
10 | N#CC(c1cccc(Cl)n1)c1ccc(Cl)cc1F (stereo unspecified) | 77
11 | N#Cc1cccc(C(C#N)c2ccc(Cl)cc2Cl)n1 (stereo unspecified) | 380
12 | N#CC(c1ccc(Cl)cc1)c1cccc(C(F)(F)F)n1 (stereo unspecified) | 11.1
13 | N#CC(CC1CC1)c1ccc(Cl)cc1 (stereo unspecified) | 258
14 | Cc1ccc(C(C#N)c2ccc(Cl)cc2)nc1 (stereo unspecified) | 271
15 | COc1cccc(C(C#N)c2ccc(F)cc2)n1 (stereo unspecified) | 240
16 | Cc1ccc(C(C#N)c2ccc(Cl)cc2)nc1C#N (stereo unspecified) | 221
17 | CCCCC(C#N)c1ccc(F)cc1 (stereo unspecified) | 20.2
18 | CCCCC(C#N)c1ccc(Cl)cc1 (stereo unspecified) | 118
19 | N#Cc1ccc(C(C#N)c2ccc(Cl)cc2)nc1 (stereo unspecified) | 2660
20 | N#CC(c1ccc(Cl)cc1)c1ncccc1Cl (stereo unspecified) | 5.76
21 | N#CC(c1ccc(C(F)(F)F)c(Cl)n1)c1ccc(Cl)cc1F (stereo unspecified) | 802

Row | Structure (SMILES) | AC50 [nM]
22 | CC(C)CC(C#N)c1ccc(Cl)cc1 (stereo unspecified) | 121
23 | Cc1ccc(C(C#N)c2ccc(F)cc2)nc1C#N (stereo unspecified) | 142
24 | N#CC(c1ccc(Cl)cc1)c1ccc(Cl)cn1 (stereo unspecified) | 62.8
25 | N#CC(c1ccc(C(F)(F)F)c(Cl)n1)c1ccccc1OC(F)(F)F (stereo unspecified) | 433
26 | N#CC(c1cccc(C(F)(F)F)n1)c1ccccc1OC(F)(F)F (stereo unspecified) | 1530
27 | CCCCC(C#N)c1ccc(C(F)(F)F)cc1 (stereo unspecified) | 182
28 | N#Cc1ccc(C(C#N)c2ccc(Cl)cc2Cl)nc1 (stereo unspecified) | 2700
29 | N#Cc1cccc(C(C#N)c2ccc(Cl)cc2F)n1 (stereo unspecified) | 140
30 | N#CC(c1ccc(C(F)(F)F)cc1)c1cccc(C(F)(F)F)n1 (stereo unspecified) | 43.4
31 | CC(C#N)(c1ccc(Cl)cc1)c1ccc(C(F)(F)F)cn1 (stereo unspecified) | 5630
32 | N#CC(c1cccc(C(F)(F)F)n1)c1ccc(Cl)cc1F (stereo unspecified) | < 3
33 | Cc1cccc(C(C#N)c2ccc(Cl)cc2)n1 (stereo unspecified) | 138
34 | N#Cc1cccc(C(C#N)c2ccc(Cl)cc2)n1 (stereo unspecified) | 138
35 | N#CC(c1ccc(C(F)(F)F)c(Cl)n1)c1ccc(Cl)cc1Cl (stereo unspecified) | 831
36 | N#CC(c1ccc(Cl)cc1)c1ccc(C(F)(F)F)c(Cl)n1 (stereo unspecified) | 414
37 | Cc1ccc(C(C#N)c2ccccc2OC(F)(F)F)nc1C#N (stereo unspecified) | 467
38 | N#CC(c1ccc(F)cc1)c1cccc(C(F)(F)F)n1 (stereo unspecified) | 11.7
39 | CCCCC(C#N)c1ccccc1OC(F)(F)F (stereo unspecified) | 1300
40 | CCCCC(C#N)c1ccc(Cl)cc1Cl (stereo unspecified) | 75.6
41 | CCCC(C#N)c1ccc(Cl)cc1 (stereo unspecified) | 99.4
